According to ChEMBL document CHEMBL2434951, “Synthesis and antimicrobial activity of polyhalobenzonitrile quinazolin-4(3H)-one derivatives” (2013):
Values after ≈ are worked out from the molar mass of the structure shown. Active and inactive are the calls of the source. No cut-off for these calls is given here.

Experiments:
Type in all cases: functional
Candida albicans = experiment: Antifungal activity against Candida albicans ATCC 10231 assessed as growth inhibition at 1000 ug/mL after 24 hrs by disk diffusion assay; details: for zone of inhibition at 1000 µg/mL: ATCC 10231, 24 h, read-out: DIZ
In short: (§1)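 Disk diffusion on nutrient agar, inoculum spread evenly. Disks of 6 mm Whatman No. 1 paper, dry-heat sterilized at 121 °C for 1 h, soaked in test compound at 1000 (micro)g/mL. Norfloxacin and chlorothalonil disks as positive controls, DMSO disks as negative control. Plates incubated 24 h at 37 °C. Inhibition zone diameter measured in mm.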

Pseudomonas aeruginosa [1] = experiment: Antibacterial activity against Pseudomonas aeruginosa ATCC 15442 assessed as growth inhibition after 24 hrs by liquid dilution method
In short: (§2)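 Liquid (tube) dilution. Compounds and positive controls in DMSO at 11 concentrations from 0.98 upward. Each tube held 1 mL compound solution plus bacterial or fungal inoculum and sterile water. Incubated 24 h, then checked for turbidity; MIC is the lowest concentration without growth. Chlorothalonil, norfloxacin and fluconazole as standards.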

Pseudomonas aeruginosa [2] = experiment: Antibacterial activity against Pseudomonas aeruginosa ATCC 15442 assessed as growth inhibition at 1000 ug/mL after 24 hrs by disk diffusion assay; details: for zone of inhibition at 1000 µg/mL: ATCC 15442, 24 h, read-out: DIZ; in short: as §1
Escherichia coli [3] = experiment: Antibacterial activity against Escherichia coli ATCC 8099 assessed as growth inhibition after 24 hrs by liquid dilution method; in short: as §2
Escherichia coli [4] = experiment: Antibacterial activity against Escherichia coli ATCC 8099 assessed as growth inhibition at 1000 ug/mL after 24 hrs by disk diffusion assay; details: for zone of inhibition at 1000 µg/mL: ATCC 8099, 24 h, read-out: DIZ; in short: as §1
Staphylococcus aureus [5] = experiment: Antibacterial activity against Staphylococcus aureus ATCC 6538 assessed as growth inhibition at 1000 ug/mL after 24 hrs by disk diffusion assay; details: for zone of inhibition at 1000 µg/mL: ATCC 6538, 24 h, read-out: DIZ; in short: as §1
Staphylococcus aureus [6] = experiment: Antibacterial activity against Staphylococcus aureus ATCC 6538 assessed as growth inhibition after 24 hrs by liquid dilution method; in short: as §2
Bacillus cereus [7] = experiment: Antibacterial activity against Bacillus cereus ATCC 14579 assessed as growth inhibition after 24 hrs by liquid dilution method; in short: as §2
Bacillus cereus [8] = experiment: Antibacterial activity against Bacillus cereus ATCC 14579 assessed as growth inhibition at 1000 ug/mL after 24 hrs by disk diffusion assay; details: for zone of inhibition at 1000 µg/mL: ATCC 14579, 24 h, read-out: DIZ; in short: as §1

| MIC (Pseudomonas aeruginosa [1]; ATCC 15442, 24 h) [µg/mL] | MIC (Escherichia coli [3]; ATCC 8099, 24 h) [µg/mL] | MIC (Staphylococcus aureus [6]; ATCC 6538, 24 h) [µg/mL] | MIC (Bacillus cereus [7]; ATCC 14579, 24 h) [µg/mL] | MIC (Pseudomonas aeruginosa [1]) | MIC (Escherichia coli [3]) | MIC (Staphylococcus aureus [6]) | MIC (Bacillus cereus [7]) | Compound | zone of inhibition at 1000 µg/mL (Candida albicans) [mm] | zone of inhibition at 1000 µg/mL (Pseudomonas aeruginosa [2]) [mm] | zone of inhibition at 1000 µg/mL (Escherichia coli [4]) [mm] | zone of inhibition at 1000 µg/mL (Staphylococcus aureus [5]) [mm] | zone of inhibition at 1000 µg/mL (Bacillus cereus [8]) [mm] | diameter of the inhibition zone (DIZ) (Candida albicans) | diameter of the inhibition zone (DIZ) (Pseudomonas aeruginosa [2]) | diameter of the inhibition zone (DIZ) (Staphylococcus aureus [5]) | diameter of the inhibition zone (DIZ) (Bacillus cereus [8]) | diameter of the inhibition zone (DIZ) (Escherichia coli [4]) |
| --- | --- | --- | --- | --- | --- | --- | --- | --- | --- | --- | --- | --- | --- | --- | --- | --- | --- | --- |
| 52.1 (≈ 105 µM) | 104 (≈ 210 µM) | 10.4 (≈ 21 µM) | 0.7 (≈ 1.41 µM) | – | – | – | – | Cc1ccc(Nc2ccc(Nc3c(Cl)c(Cl)c(C#N)c(Cl)c3C#N)c3nc[nH]c(=O)c23)cc1 | 9.5 | 12 | 10.5 | 9.3 | 11 | – | – | – | – | – |
| 417 (≈ 771 µM) | 417 (≈ 771 µM) | 500 (≈ 925 µM) | 52.1 (≈ 96.3 µM) | – | – | – | – | Cc1ccc(Nc2c(Cl)c(Cl)c(C#N)c(Cl)c2C#N)c(Nc2ccc([N+](=O)[O-])c3nc[nH]c(=O)c23)c1 | 7.5 | 9.5 | 9 | 9.3 | 10.7 | – | – | – | – | – |
| 83.4 (≈ 173 µM) | 250 (≈ 519 µM) | 125 (≈ 259 µM) | 0.5 (≈ 1.04 µM) | – | – | – | – | N#Cc1c(Cl)c(Cl)c(Nc2ccc(Nc3ccccc3)c3c(=O)[nH]cnc23)c(C#N)c1Cl | 10.3 | 11.3 | 11 | 10 | 11.7 | – | – | – | – | – |
| 20.8 (≈ 66.8 µM) | 20.8 (≈ 66.8 µM) | 10.4 (≈ 33.4 µM) | 20.8 (≈ 66.8 µM) | – | – | – | – | Cc1ccc(N)c(Nc2ccc([N+](=O)[O-])c3nc[nH]c(=O)c23)c1 | 13.5 | 16.8 | 14.7 | 5.3 | 15 | – | – | – | – | – |
| – | – | – | – | inactive | inactive | inactive | inactive | Nc1ccc(Nc2cccc(Cl)c2)c2c(=O)[nH]cnc12 | – | 6.5 | 6 | 6.5 | 6 | inactive | – | – | – | – |
| – | 83.3 (≈ 163 µM) | 15.6 (≈ 30.6 µM) | 0.8 (≈ 1.57 µM) | inactive | – | – | – | Cc1ccc(Nc2ccc(Nc3c(Cl)c(Cl)c(C#N)c(Cl)c3C#N)c3nc[nH]c(=O)c23)cc1C | 10 | 9.4 | 10.8 | 8.5 | 11 | – | – | – | – | – |
| 500 (≈ 1110 µM) | – | – | 500 (≈ 1110 µM) | – | inactive | inactive | – | N#Cc1c(F)c(Cl)c(Nc2ccc(Nc3ccccc3)c3c(=O)[nH]cnc23)c(C#N)c1F | 6 | 9.5 | – | 8.9 | 6 | – | – | – | – | inactive |
| 417 (≈ 807 µM) | 333 (≈ 646 µM) | 4.7 (≈ 9.11 µM) | 83.3 (≈ 161 µM) | – | – | – | – | N#Cc1c(Cl)c(Cl)c(Nc2ccc(Nc3ccc(Cl)cc3)c3c(=O)[nH]cnc23)c(C#N)c1Cl | 9.5 | 9.5 | 9 | 8.8 | 9 | – | – | – | – | – |
| 83.4 (≈ 168 µM) | 125 (≈ 252 µM) | 52.1 (≈ 105 µM) | 0.5 (≈ 1.01 µM) | – | – | – | – | Cc1ccccc1Nc1ccc(Nc2c(Cl)c(Cl)c(C#N)c(Cl)c2C#N)c2nc[nH]c(=O)c12 | – | 9 | 12.5 | 10 | 10.5 | inactive | – | – | – | – |
| 417 (≈ 900 µM) | 500 (≈ 1080 µM) | 500 (≈ 1080 µM) | 292 (≈ 630 µM) | – | – | – | – | Cc1cccc(Nc2ccc(Nc3c(Cl)c(F)c(C#N)c(F)c3C#N)c3nc[nH]c(=O)c23)c1 | 9.5 | 10 | 9.3 | 9.8 | 10 | – | – | – | – | – |
| 500 (≈ 1030 µM) | 208 (≈ 431 µM) | 20.8 (≈ 43 µM) | 41.7 (≈ 86.3 µM) | – | – | – | – | N#Cc1c(F)c(Cl)c(Nc2ccc(Nc3ccc(Cl)cc3)c3c(=O)[nH]cnc23)c(C#N)c1F | 8.5 | 12 | 9 | 9.7 | 10.4 | – | – | – | – | – |
| 208 (≈ 450 µM) | 208 (≈ 450 µM) | 208 (≈ 450 µM) | 52.1 (≈ 113 µM) | – | – | – | – | Cc1ccccc1Nc1ccc(Nc2c(Cl)c(F)c(C#N)c(F)c2C#N)c2nc[nH]c(=O)c12 | 7.5 | 9.5 | 9.7 | 10.3 | 10.8 | – | – | – | – | – |
| 125 (≈ 237 µM) | 167 (≈ 316 µM) | 250 (≈ 475 µM) | 41.7 (≈ 79.2 µM) | – | – | – | – | N#Cc1c(Cl)c(Cl)c(Nc2ccccc2Nc2ccc([N+](=O)[O-])c3nc[nH]c(=O)c23)c(C#N)c1Cl | – | 6.7 | 7 | 7.3 | 11.2 | inactive | – | – | – | – |
| 250 (≈ 991 µM) | 208 (≈ 826 µM) | 208 (≈ 824 µM) | 125 (≈ 495 µM) | – | – | – | – | Nc1ccc(Nc2ccccc2)c2c(=O)[nH]cnc12 | – | 7 | – | – | 9.5 | inactive | – | inactive | – | inactive |
| 417 (≈ 1560 µM) | 250 (≈ 939 µM) | 250 (≈ 939 µM) | 167 (≈ 626 µM) | – | – | – | – | Cc1ccccc1Nc1ccc(N)c2nc[nH]c(=O)c12 | 10 | 8.5 | 9 | 8 | 6 | – | – | – | – | – |

The next lines start with the compound.

| Compound | MIC (Pseudomonas aeruginosa [1]; ATCC 15442, 24 h) [µg/mL] | MIC (Escherichia coli [3]; ATCC 8099, 24 h) [µg/mL] | MIC (Staphylococcus aureus [6]; ATCC 6538, 24 h) [µg/mL] | MIC (Bacillus cereus [7]; ATCC 14579, 24 h) [µg/mL] | MIC (Pseudomonas aeruginosa [1]) | MIC (Escherichia coli [3]) | MIC (Staphylococcus aureus [6]) | MIC (Bacillus cereus [7]) | zone of inhibition at 1000 µg/mL (Candida albicans) [mm] | zone of inhibition at 1000 µg/mL (Pseudomonas aeruginosa [2]) [mm] | zone of inhibition at 1000 µg/mL (Escherichia coli [4]) [mm] | zone of inhibition at 1000 µg/mL (Staphylococcus aureus [5]) [mm] | zone of inhibition at 1000 µg/mL (Bacillus cereus [8]) [mm] | diameter of the inhibition zone (DIZ) (Candida albicans) | diameter of the inhibition zone (DIZ) (Pseudomonas aeruginosa [2]) | diameter of the inhibition zone (DIZ) (Staphylococcus aureus [5]) | diameter of the inhibition zone (DIZ) (Bacillus cereus [8]) | diameter of the inhibition zone (DIZ) (Escherichia coli [4]) |
| --- | --- | --- | --- | --- | --- | --- | --- | --- | --- | --- | --- | --- | --- | --- | --- | --- | --- | --- |
| CCN(CC)c1ccc(N)c2nc[nH]c(=O)c12 | – | – | – | – | – | – | – | – | – | 7.5 | 6 | 7.3 | 6 | inactive | – | – | – | – |
| CN(C)c1ccc(N)c2nc[nH]c(=O)c12 | – | – | – | – | – | – | – | – | – | – | 8.5 | – | – | inactive | inactive | inactive | inactive | – |
| Nc1ccc(Nc2ccc(F)cc2)c2c(=O)[nH]cnc12 | – | – | – | – | – | – | – | – | – | 6 | – | – | 6 | inactive | – | inactive | – | inactive |
| Cc1ccc(Nc2ccc(N)c3nc[nH]c(=O)c23)cc1C | – | – | – | – | – | – | – | – | – | – | – | 6.5 | – | inactive | inactive | – | inactive | inactive |
| Nc1ccc(Nc2ccc(Cl)cc2)c2c(=O)[nH]cnc12 | – | – | – | – | – | – | – | – | – | – | – | – | – | inactive | inactive | inactive | inactive | inactive |
| Cc1cc(C)cc(Nc2ccc(N)c3nc[nH]c(=O)c23)c1 | – | – | – | – | – | – | – | – | – | 6.3 | – | – | 6 | inactive | – | inactive | – | inactive |
| Cc1cccc(Nc2ccc(N)c3nc[nH]c(=O)c23)c1 | – | – | – | – | – | – | – | – | – | – | 6.5 | – | – | inactive | inactive | inactive | inactive | – |
| Nc1ccc(N2CCCCC2)c2c(=O)[nH]cnc12 | – | – | – | – | – | – | – | – | – | – | 7.8 | – | – | inactive | inactive | inactive | inactive | – |
| CCN(CC)c1ccc(Nc2c(Cl)c(Cl)c(C#N)c(Cl)c2C#N)c2nc[nH]c(=O)c12 | – | – | – | – | – | – | – | – | – | 7.5 | 6 | 7.7 | 6 | inactive | – | – | – | – |
| Cc1ccc(Nc2ccc(N)c3nc[nH]c(=O)c23)cc1 | – | – | – | – | – | – | – | – | – | – | – | – | – | inactive | inactive | inactive | inactive | inactive |
| Nc1ccccc1Nc1ccc([N+](=O)[O-])c2nc[nH]c(=O)c12 | – | – | – | – | – | – | – | – | – | – | 7.8 | – | – | inactive | inactive | inactive | inactive | – |
